Data on 4 compounds can be found in publication PMC3367325 (Journal of Natural Products, 2012).

Like-named read-outs stand apart in the source and are kept apart here. Peptide text beside a SMILES is read from it. * marks the point of attachment. Cbz = O=C(OCc1ccccc1)*

One data set has as its system alpha(2B) adrenoceptor. Conditions: cited from earlier work.
A short description of the next data set: Aggregation assay. Conditions: 1 to 10 µM. Type of data set: physicochemical.
For data set [1] the following is noted: pH of greater than seven; has been reported, no reference given; cited from earlier work.
Data set [2] deals with T1, human 20S proteasome (CT-L activity) (Homo sapiens, UniProt P28074).
In data set [3] the target is human 20S proteasome (T-L activity) (Homo sapiens, UniProt Q99436). In words: Tryptic-like. The class given is biochemical. Particulars: purified human 20S proteasome.
Data set [4] deals with T1, human 20S proteasome (CT-L activity). Kind of data set: IC50 pre- and post-centrifugation of palau’amine in reaction buffer. The class given is biochemical. Conditions: 15,000g for 30 min, supernatant. A digest of the protocol:
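Test compound in reaction buffer was spun at 15000g for 30 min, and the IC50 was compared with that of unspun material. CT-L assay: 1 nM purified human 20S proteasome in 50 mM Tris-HCl pH 7.5 with 0.03% SDS and Suc-LLVY-AMC at its Km, at 37 °C. AMC fluorescence (ex 380/em 460 nm) was read each minute for 30 min, and the maximal rate gave activity.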

Another data set deals with HeLa cells. Kind of data set: Accumulation of ubiquitinylated proteins, confocal microscopy. Conditions: 1.0 µM, 2 h, versus vehicle, p =0.001. The class given is cell-based, human.
The target of data set [5] is T1, human 20S proteasome (CT-L activity). Kind of data set: Chymotryptic-like. Particulars: purified human 20S proteasome. The class given is biochemical.

Regarding `NC1=N[C@]23CCCN2C(=O)c2cc(Br)c(Br)n2[C@@H]3N1` (racemic) [(±) -2, ±-dibromophakellin], in the data set on alpha(2B) adrenoceptor, the “Activity against the alpha(2B) adrenoceptor” value was “agonist activity”.

Regarding `NC[C@@H]1[C@H]2CN3C(=O)c4cccn4[C@@H]4NC(N)=N[C@@]43[C@@H]2[C@]2(N=C(N)N[C@H]2O)[C@H]1Cl.O=C(O)C(F)(F)F` (racemic) [(±) - 1, palau’amine], in the data set “Aggregation assay”, the Formation of aggregates result is “not to form aggregates”. Moreover, the “Stability at pH greater than seven (reported)” value in data set [1] was “unstable”. In addition, the “CT-L proteolytic activity of 20S proteasome pre-washing” value in data set [2] (1 µM MG-132, 1 µM epoxomicin, 10 µM palau’amine, 1 nM 20S) is on record as “complete abrogation”. For the same compound, the “Binding mechanism to the 20S proteasome” value in data set [2] (kinetic analysis and washing experiments) was “irreversible-type”. Further, in data set [2] (washed with 500 volumes of reaction buffer), the “CT-L proteolytic activity of 20S proteasome post-washing” value is given as “complete abrogation”. Moreover, the “Effect on T-L activity of the proteasome” value in data set [3] was “did not affect”. Moreover, in data set [4], the “Change in CT-L IC50 post-centrifugation versus pre-centrifugation” value is recorded as “no significant change”. In addition, in the data set on HeLa cells, the “Accumulation of ubiquitinylated proteins (ubiquitin-Alexa 546 red fluorescence)” value is “robust increase”.

Turning to `CC(C)C[C@@H](C=O)NC(=O)[C@H](CC(C)C)NC(=O)[C@H](CC(C)C)NC(=O)OCc1ccccc1` [MG-132, reference compound] (Cbz-Leu-Leu-Leu-aldehyde), in data set [2], the “CT-L proteolytic activity of 20S proteasome post-washing” value was “almost completely restored” and the “CT-L proteolytic activity of 20S proteasome pre-washing” value is “completely abrogated”.

As to `O=c1c2cc(Br)c(Br)n2cc2n1CCC2` [compound 4], the “Inhibition of the proteasome (all activities)” value in data set [5] is recorded as “devoid of all activity”.
